The values that follow come from ChEMBL document CHEMBL1141568, “Malaria-infected mice are cured by oral administration of new artemisinin derivatives” (2008).

Holding throughout (format): functional
The test system of test [1] is Plasmodium berghei. As to the kind of experiment: Antimalarial survival activity in Plasmodium berghei infected NMRI mice (Mus musculus) at 30 mg/kg peroral dose (3x daily). The note with it: route oral. The gist of the method: (§1)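 P. berghei GFP ANKA, 2 × 10⁷ parasitized erythrocytes given intravenously to NMRI mice on day 0. Compound in 70/30 Tween 80/ethanol, diluted 10× with water, given orally at 10 mL/kg at 24, 48 and 72 h postinfection; n = 3 per group. Read-out is average survival in days after infection, with individual survival also given. Cure means no blood parasites by flow cytometry on day 30.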

Test [2] deals with Plasmodium berghei. The experiment in a line: Antimalarial activity as survival time in Plasmodium berghei-infected NMRI mice (Mus musculus) at 10 mg/kg peroral dose three times daily. The note with it: route oral. A digest of the protocol:
as §1

Test [3] has as its system Plasmodium berghei. The experiment in a line: Antimalarial survival activity in Plasmodium berghei infected NMRI mice (Mus musculus) at 30 mg/kg peroral dose. The following applies: route oral. A digest of the protocol:
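NMRI mice were infected intravenously on day 0 with 2 × 10⁷ P. berghei GFP ANKA parasitized erythrocytes. One oral dose of 30 mg/kg was given 24 h postinfection in 70/30 Tween 80/ethanol diluted 10× with water, at 10 mL/kg; n = 3 per group. Read-out is average survival in days after infection.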

The subject of test [4] is Plasmodium berghei. As to the kind of experiment: Reduced parasitemia in Plasmodium berghei infected NMRI mice (Mus musculus). The arrangement: concentration or dose not given beside the values. The gist of the method:
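P. berghei GFP ANKA infection (2 × 10⁷ parasitized erythrocytes i.v., day 0) in NMRI mice, n = 3 per group. One oral dose of 1 × 30 mg/kg at 24 h postinfection, in Tween 80/ethanol 70/30 diluted 10× with water. Blood parasitemia on day 3 postinfection by flow cytometry, given as % suppression against untreated infected mice.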

For the compound `C[C@H]1[C@@H](CC(C[C@H]2O[C@@H]3O[C@]4(C)CC[C@H]5[C@H](C)CC[C@@H]([C@H]2C)[C@@]35OO4)=NNC(=O)c2ccncc2)O[C@@H]2O[C@]3(C)CC[C@H]4[C@H](C)CC[C@@H]1[C@@]24OO3`, the Survival result with Plasmodium berghei [1] was “>=30 day”; in the test on Plasmodium berghei [2], 17.7 days; in the test on Plasmodium berghei [3] it was 10 days. This compound also returned an Activity in the test with Plasmodium berghei [4] of 99.4%.
With `C[C@H]1[C@@H](CC(C[C@H]2O[C@@H]3O[C@]4(C)CC[C@H]5[C@H](C)CC[C@@H]([C@H]2C)[C@@]35OO4)C(=O)NCC(C)(C)C)O[C@@H]2O[C@]3(C)CC[C@H]4[C@H](C)CC[C@@H]1[C@@]24OO3` (stereo partly specified), the results for the Survival with Plasmodium berghei [1] and with Plasmodium berghei [2] were 27.7 days and 6 days, respectively.
Regarding `C[C@@H]1CC[C@H]2[C@@H](C)C(OC(=O)CCC(=O)[O-])O[C@@H]3O[C@]4(C)CC[C@@H]1[C@]32OO4.[Na+]` (stereo partly specified), the Survival in the test with Plasmodium berghei [1] was determined as 7.2 days; in the test on Plasmodium berghei [3] it was 7.6 days. The Activity in the test on Plasmodium berghei [4] is recorded as 92%.
Consider `C[C@H]1[C@@H](CC(O)(COCC#CCOCc2ccc(F)cc2)C[C@H]2O[C@@H]3O[C@]4(C)CC[C@H]5[C@H](C)CC[C@@H]([C@H]2C)[C@@]35OO4)O[C@@H]2O[C@]3(C)CC[C@H]4[C@H](C)CC[C@@H]1[C@@]24OO3` (stereo partly specified), for which, in the test on Plasmodium berghei [3], the Survival turned out to be 6.3 days. This compound returned an Activity with Plasmodium berghei [4] of 88%.
As to `C[C@H]1[C@@H](CC2(C[C@H]3O[C@@H]4O[C@]5(C)CC[C@H]6[C@H](C)CC[C@@H]([C@H]3C)[C@@]46OO5)COC3(CCOCC3)O2)O[C@@H]2O[C@]3(C)CC[C@H]4[C@H](C)CC[C@@H]1[C@@]24OO3` (stereo partly specified), the Survival result with Plasmodium berghei [1] was “>=30 day”; with Plasmodium berghei [2], 15.7 days; with Plasmodium berghei [3], 9 days. For the same compound, the Activity in the test with Plasmodium berghei [4] amounted to 99.5%.
For the compound `C[C@H]1[C@@H](CC(O)(COC(=O)c2ccccc2)C[C@H]2O[C@@H]3O[C@]4(C)CC[C@H]5[C@H](C)CC[C@@H]([C@H]2C)[C@@]35OO4)O[C@@H]2O[C@]3(C)CC[C@H]4[C@H](C)CC[C@@H]1[C@@]24OO3` (stereo partly specified), the Survival was determined as 20.7 days in the test with Plasmodium berghei [1] and 6 days in the test on Plasmodium berghei [2].
For the compound `C[C@H]1[C@@H](CC(C[C@H]2O[C@@H]3O[C@]4(C)CC[C@H]5[C@H](C)CC[C@@H]([C@H]2C)[C@@]35OO4)c2nnc(-c3ccc(F)cc3)o2)O[C@@H]2O[C@]3(C)CC[C@H]4[C@H](C)CC[C@@H]1[C@@]24OO3` (stereo partly specified), the Survival in the test with Plasmodium berghei [3] amounted to 10 days. Moreover, the Activity with Plasmodium berghei [4] worked out at 98.8%.
`Cc1ccc(CNC(=O)C(C[C@H]2O[C@@H]3O[C@]4(C)CC[C@H]5[C@H](C)CC[C@@H]([C@H]2C)[C@@]35OO4)C[C@H]2O[C@@H]3O[C@]4(C)CC[C@H]5[C@H](C)CC[C@@H]([C@H]2C)[C@@]35OO4)cc1` (stereo partly specified) displayed a Survival in the test with Plasmodium berghei [3] of 10.3 days. For the same compound, in the test with Plasmodium berghei [4], the Activity came out at 99%.
`C[C@H]1[C@@H](CC2(C[C@H]3O[C@@H]4O[C@]5(C)CC[C@H]6[C@H](C)CC[C@@H]([C@H]3C)[C@@]46OO5)COC3(CCS(=O)(=O)CC3)O2)O[C@@H]2O[C@]3(C)CC[C@H]4[C@H](C)CC[C@@H]1[C@@]24OO3`: the Survival entry with Plasmodium berghei [1] is “>=30 day”; with Plasmodium berghei [2], 8.3 days.
The matching figures for `C[C@H]1[C@@H](CC(C[C@H]2O[C@@H]3O[C@]4(C)CC[C@H]5[C@H](C)CC[C@@H]([C@H]2C)[C@@]35OO4)C(=O)NCc2ccncc2)O[C@@H]2O[C@]3(C)CC[C@H]4[C@H](C)CC[C@@H]1[C@@]24OO3` (stereo partly specified): 11.3 days and 7 days.
Turning to `C[C@H]1[C@@H](CC(O)(COCc2ccncc2)C[C@H]2O[C@@H]3O[C@]4(C)CC[C@H]5[C@H](C)CC[C@@H]([C@H]2C)[C@@]35OO4)O[C@@H]2O[C@]3(C)CC[C@H]4[C@H](C)CC[C@@H]1[C@@]24OO3` (stereo partly specified), the Survival result with Plasmodium berghei [1] is “>=30 day”; with Plasmodium berghei [2], 14.7 days; with Plasmodium berghei [3], 10 days. In addition, the Activity in the test with Plasmodium berghei [4] is on record as 99.2%.
For the compound `C[C@H]1[C@@H](CC2(C[C@H]3O[C@@H]4O[C@]5(C)CC[C@H]6[C@H](C)CC[C@@H]([C@H]3C)[C@@]46OO5)COC3(CCC3)O2)O[C@@H]2O[C@]3(C)CC[C@H]4[C@H](C)CC[C@@H]1[C@@]24OO3` (stereo partly specified), the figures for the Survival result in the test on Plasmodium berghei [1] and with Plasmodium berghei [2] were “>=30 day” and 7 days, respectively.
Regarding `CCOC(=O)N1CCC2(CC1)OCC(C[C@H]1O[C@@H]3O[C@]4(C)CC[C@H]5[C@H](C)CC[C@@H]([C@H]1C)[C@@]35OO4)(C[C@H]1O[C@@H]3O[C@]4(C)CC[C@H]5[C@H](C)CC[C@@H]([C@H]1C)[C@@]35OO4)O2` (stereo partly specified), the Survival entry was “>=30 day” in the test with Plasmodium berghei [1], 14 days with Plasmodium berghei [2] and 8.7 days in the test on Plasmodium berghei [3]. In addition, the Activity in the test with Plasmodium berghei [4] came out at 99.6%.
In the case of `CNC(=O)N1CCC2(CC1)OCC(C[C@H]1O[C@@H]3O[C@]4(C)CC[C@H]5[C@H](C)CC[C@@H]([C@H]1C)[C@@]35OO4)(C[C@H]1O[C@@H]3O[C@]4(C)CC[C@H]5[C@H](C)CC[C@@H]([C@H]1C)[C@@]35OO4)O2` (stereo partly specified), the Survival result with Plasmodium berghei [1] was “>=30 day”; in the test with Plasmodium berghei [2], 13.3 days.
As for `C[C@H]1[C@@H](CC(C[C@H]2O[C@@H]3O[C@]4(C)CC[C@H]5[C@H](C)CC[C@@H]([C@H]2C)[C@@]35OO4)C(=O)N[C@@H](C)c2ccc(F)cc2)O[C@@H]2O[C@]3(C)CC[C@H]4[C@H](C)CC[C@@H]1[C@@]24OO3` (stereo partly specified), the Survival with Plasmodium berghei [3] was 12.7 days. In the test on Plasmodium berghei [4], this compound returned an Activity of 98.9%.
Consider `C[C@H]1[C@@H](CC(C[C@H]2O[C@@H]3O[C@]4(C)CC[C@H]5[C@H](C)CC[C@@H]([C@H]2C)[C@@]35OO4)C(=O)NCC2CCCCC2)O[C@@H]2O[C@]3(C)CC[C@H]4[C@H](C)CC[C@@H]1[C@@]24OO3` (stereo partly specified), for which the Survival entry is “>=30 day” with Plasmodium berghei [1] and 7 days in the test with Plasmodium berghei [2].
For `COC(=O)c1ccc(CNC(=O)C(C[C@H]2O[C@@H]3O[C@]4(C)CC[C@H]5[C@H](C)CC[C@@H]([C@H]2C)[C@@]35OO4)C[C@H]2O[C@@H]3O[C@]4(C)CC[C@H]5[C@H](C)CC[C@@H]([C@H]2C)[C@@]35OO4)cc1` (stereo partly specified), the Survival with Plasmodium berghei [2] was determined as 10 days.
With `C[C@H]1[C@@H](CC2(C[C@H]3O[C@@H]4O[C@]5(C)CC[C@H]6[C@H](C)CC[C@@H]([C@H]3C)[C@@]46OO5)COCO2)O[C@@H]2O[C@]3(C)CC[C@H]4[C@H](C)CC[C@@H]1[C@@]24OO3` (stereo partly specified), the Survival result in the test with Plasmodium berghei [1] was “>=30 day”; in the test with Plasmodium berghei [2], 11 days.
With `Cc1noc(C(C[C@H]2O[C@@H]3O[C@]4(C)CC[C@H]5[C@H](C)CC[C@@H]([C@H]2C)[C@@]35OO4)C[C@H]2O[C@@H]3O[C@]4(C)CC[C@H]5[C@H](C)CC[C@@H]([C@H]2C)[C@@]35OO4)n1` (stereo partly specified), the Survival in the test on Plasmodium berghei [3] came out at 13.7 days. The compound also displayed an Activity with Plasmodium berghei [4] of 98.9%.
Consider `CCOP(=S)(OCC)OCC(C[C@H]1O[C@@H]2O[C@]3(C)CC[C@H]4[C@H](C)CC[C@@H]([C@H]1C)[C@@]24OO3)C[C@H]1O[C@@H]2O[C@]3(C)CC[C@H]4[C@H](C)CC[C@@H]([C@H]1C)[C@@]24OO3` (stereo partly specified), for which the Survival stood at 24.7 days in the test on Plasmodium berghei [1] and 7.7 days with Plasmodium berghei [2].
Regarding `C[C@H]1[C@@H](CC2(C[C@H]3O[C@@H]4O[C@]5(C)CC[C@H]6[C@H](C)CC[C@@H]([C@H]3C)[C@@]46OO5)COC3(CCN(C(=O)c4ccccc4)CC3)O2)O[C@@H]2O[C@]3(C)CC[C@H]4[C@H](C)CC[C@@H]1[C@@]24OO3` (stereo partly specified), the Survival stood at 15.7 days with Plasmodium berghei [2] and 10 days in the test with Plasmodium berghei [3]. This compound also yielded an Activity in the test on Plasmodium berghei [4] of 99%.
As for `C[C@H]1[C@@H](CC2(C[C@H]3O[C@@H]4O[C@]5(C)CC[C@H]6[C@H](C)CC[C@@H]([C@H]3C)[C@@]46OO5)COC3(CCC(=O)CC3)O2)O[C@@H]2O[C@]3(C)CC[C@H]4[C@H](C)CC[C@@H]1[C@@]24OO3` (stereo partly specified), the Survival entry with Plasmodium berghei [1] is “>=30 day”; with Plasmodium berghei [2], 16.3 days; in the test on Plasmodium berghei [3] it was 8.3 days. For the same compound, in the test with Plasmodium berghei [4], the Activity was 99.6%.
Regarding `CCN(CC)C(=O)OCC(C[C@H]1O[C@@H]2O[C@]3(C)CC[C@H]4[C@H](C)CC[C@@H]([C@H]1C)[C@@]24OO3)C[C@H]1O[C@@H]2O[C@]3(C)CC[C@H]4[C@H](C)CC[C@@H]([C@H]1C)[C@@]24OO3` (stereo partly specified), the Survival result with Plasmodium berghei [1] was “>=30 day”; in the test on Plasmodium berghei [2], 14 days; in the test with Plasmodium berghei [3] it was 11.7 days. The Activity in the test on Plasmodium berghei [4] amounted to 99.3%.
`Cc1ccc(COCC(C[C@H]2O[C@@H]3O[C@]4(C)CC[C@H]5[C@H](C)CC[C@@H]([C@H]2C)[C@@]35OO4)C[C@H]2O[C@@H]3O[C@]4(C)CC[C@H]5[C@H](C)CC[C@@H]([C@H]2C)[C@@]35OO4)cc1` (stereo partly specified): the Survival entry in the test with Plasmodium berghei [1] is “>=30 day”; in the test on Plasmodium berghei [2], 8 days.
